{
  "source": "ChEMBL document CHEMBL1150626",
  "about": "“Interiotherins C and D, two new lignans from Kadsura interior and antitumor-promoting effects of related neolignans on Epstein-Barr virus activation” (J Nat Prod, 2002)",
  "type_in_all_cases": "cell-based",
  "key": {"Raji [1]": {"test_system": "Raji", "assay": "Cytotoxicity against human Raji cells at 1000 mol ratio by trypan blue staining method", "in_short": "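Viability was assessed by trypan blue staining in Raji cells treated as in the EBV-EA assay: 48 h at 37 °C with n-butyric acid 4 mM, TPA and test compound in DMSO. Results are expressed as percent viable cells.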"}, "Raji [2]": {"test_system": "Raji", "assay": "Inhibition of TPA-induced EBV-early antigen activation in human Raji cells assessed as EA activation at 1000 mol ratio relative to TPA", "set-up": "scale not given: the % may be the effect or the level left", "conditions": "human gammaherpesvirus 4"}, "Raji [3]": {"test_system": "Raji", "assay": "Inhibition of TPA-induced EBV-early antigen activation in human Raji cells assessed as EA activation at 500 mol ratio relative to TPA", "set-up": "scale not given: the % may be the effect or the level left", "conditions": "human gammaherpesvirus 4"}, "Raji [4]": {"test_system": "Raji", "assay": "Inhibition of TPA-induced EBV-early antigen activation in human Raji cells assessed as EA activation at 100 mol ratio relative to TPA", "set-up": "scale not given: the % may be the effect or the level left", "conditions": "human gammaherpesvirus 4"}, "Raji [5]": {"test_system": "Raji", "assay": "Inhibition of TPA-induced EBV-early antigen activation in human Raji cells assessed as EA activation at 10 mol ratio relative to TPA", "set-up": "scale not given: the % may be the effect or the level left", "conditions": "human gammaherpesvirus 4"}},
  "data": [
    {"smiles": "COc1cc2c(c(OC)c1OC)-c1c(cc3c(c1OC)OCO3)C[C@H](C)[C@@](C)(O)C2", "note": "[GOMISIN A]", "values": [
      {"measurement": "Activity", "setting": "Raji [1]", "result": 70, "unit": "%"}
    ]},
    {"smiles": "COc1cc2c(c(OC)c1OC)-c1c(cc3c(c1OC)OCO3)[C@@H]1O[C@H]2[C@@H](C)[C@H]1C", "note": "[NEOKADSURANIN]", "values": [
      {"measurement": "Activity", "setting": "Raji [2]", "result": 4.7, "unit": "%"},
      {"measurement": "Activity", "setting": "Raji [3]", "result": 51.6, "unit": "%"},
      {"measurement": "Activity", "setting": "Raji [4]", "result": 72.9, "unit": "%"},
      {"measurement": "Activity", "setting": "Raji [1]", "result": 70, "unit": "%"},
      {"measurement": "Activity", "setting": "Raji [5]", "result": 92.6, "unit": "%"}
    ]},
    {"smiles": "COc1cc2c(c(OC)c1OC)-c1c(cc3c(c1OC)OCO3)C[C@H](C)[C@](C)(O)C2", "values": [
      {"measurement": "Activity", "setting": "Raji [2]", "result": 7.1, "unit": "%"},
      {"measurement": "Activity", "setting": "Raji [3]", "result": 52.5, "unit": "%"},
      {"measurement": "Activity", "setting": "Raji [4]", "result": 78.3, "unit": "%"},
      {"measurement": "Activity", "setting": "Raji [5]", "result": 96.6, "unit": "%"}
    ]},
    {"smiles": "C/C=C(/C)C(=O)O[C@H]1c2cc3c(c4c2[C@@]2(CO4)C(=O)C(=O)C(OC)=C/C2=C/[C@@H](C)[C@H]1C)OCO3", "note": "[INTERIOTHERIN D]", "values": [
      {"measurement": "Activity", "setting": "Raji [2]", "result": 11.5, "unit": "%"},
      {"measurement": "Activity", "setting": "Raji [3]", "result": 55.8, "unit": "%"},
      {"measurement": "Activity", "setting": "Raji [4]", "result": 75, "unit": "%"},
      {"measurement": "Activity", "setting": "Raji [1]", "result": 60, "unit": "%"},
      {"measurement": "Activity", "setting": "Raji [5]", "result": 94.8, "unit": "%"}
    ]},
    {"smiles": "COc1cc2c(c(OC)c1OC)-c1c(cc3c(c1OC)OCO3)[C@H](OC(C)=O)[C@H](C)[C@H](C)C2", "note": "[KADSURIN]", "values": [
      {"measurement": "Activity", "setting": "Raji [2]", "result": 15, "unit": "%"},
      {"measurement": "Activity", "setting": "Raji [3]", "result": 58.3, "unit": "%"},
      {"measurement": "Activity", "setting": "Raji [4]", "result": 79.9, "unit": "%"},
      {"measurement": "Activity", "setting": "Raji [1]", "result": 60, "unit": "%"},
      {"measurement": "Activity", "setting": "Raji [5]", "result": 100, "unit": "%"}
    ]},
    {"smiles": "COc1cc2c(c(OC)c1OC)-c1c(cc3c(c1OC)OCO3)[C@H](OC(=O)c1ccccc1)[C@@](C)(O)[C@@H](C)C2", "note": "[GOMISIN G]", "values": [
      {"measurement": "Activity", "setting": "Raji [2]", "result": 18.9, "unit": "%"},
      {"measurement": "Activity", "setting": "Raji [3]", "result": 59.2, "unit": "%"},
      {"measurement": "Activity", "setting": "Raji [4]", "result": 81.4, "unit": "%"},
      {"measurement": "Activity", "setting": "Raji [1]", "result": 60, "unit": "%"},
      {"measurement": "Activity", "setting": "Raji [5]", "result": 100, "unit": "%"}
    ]},
    {"smiles": "COc1c2c(cc3c1-c1c(cc4c(c1OC)OCO4)C[C@H](C)[C@H](C)C3)OCO2", "note": "[SCHISANDRIN C]", "values": [
      {"measurement": "Activity", "setting": "Raji [2]", "result": 2.6, "unit": "%"},
      {"measurement": "Activity", "setting": "Raji [3]", "result": 50.7, "unit": "%"},
      {"measurement": "Activity", "setting": "Raji [4]", "result": 73.6, "unit": "%"},
      {"measurement": "Activity", "setting": "Raji [1]", "result": 70, "unit": "%"},
      {"measurement": "Activity", "setting": "Raji [5]", "result": 92.1, "unit": "%"}
    ]},
    {"smiles": "COc1c2c(cc3c1-c1c(cc4c(c1OC)OCO4)[C@H](OC(=O)c1ccccc1)[C@@H](C)[C@@H](C)C3)OCO2", "note": "[INTERIOTHERIN A]", "values": [
      {"measurement": "Activity", "setting": "Raji [2]", "result": 18.3, "unit": "%"},
      {"measurement": "Activity", "setting": "Raji [3]", "result": 60.1, "unit": "%"},
      {"measurement": "Activity", "setting": "Raji [4]", "result": 85.7, "unit": "%"},
      {"measurement": "Activity", "setting": "Raji [1]", "result": 60, "unit": "%"},
      {"measurement": "Activity", "setting": "Raji [5]", "result": 100, "unit": "%"}
    ]},
    {"smiles": "C/C=C(/C)C(=O)O[C@H]1c2cc3c(c(OC)c2-c2c(cc4c(c2OC)OCO4)C[C@H](C)[C@]1(C)O)OCO3", "note": "[INTERIOTHERIN B]", "values": [
      {"measurement": "Activity", "setting": "Raji [2]", "result": 11.6, "unit": "%"},
      {"measurement": "Activity", "setting": "Raji [3]", "result": 57.2, "unit": "%"},
      {"measurement": "Activity", "setting": "Raji [4]", "result": 80.3, "unit": "%"},
      {"measurement": "Activity", "setting": "Raji [1]", "result": 60, "unit": "%"},
      {"measurement": "Activity", "setting": "Raji [5]", "result": 100, "unit": "%"}
    ]},
    {"smiles": "C/C=C(/C)C(=O)O[C@H]1c2cc3c(c(OC)c2-c2c(cc4c(c2OC)OCO4)C[C@H](C)[C@@H]1C)OCO3", "note": "[ANGELOYLGOMISIN R]", "values": [
      {"measurement": "Activity", "setting": "Raji [2]", "result": 10.6, "unit": "%"},
      {"measurement": "Activity", "setting": "Raji [3]", "result": 55.6, "unit": "%"},
      {"measurement": "Activity", "setting": "Raji [4]", "result": 79, "unit": "%"},
      {"measurement": "Activity", "setting": "Raji [1]", "result": 60, "unit": "%"},
      {"measurement": "Activity", "setting": "Raji [5]", "result": 100, "unit": "%"}
    ]},
    {"smiles": "COc1cc2c(c(OC)c1OC)-c1c(cc3c(c1OC)OCO3)C[C@H](C)[C@](C)(O)[C@H]2OC(=O)c1ccccc1", "note": "[GOMISIN C]", "values": [
      {"measurement": "Activity", "setting": "Raji [2]", "result": 19.7, "unit": "%"},
      {"measurement": "Activity", "setting": "Raji [3]", "result": 60.2, "unit": "%"},
      {"measurement": "Activity", "setting": "Raji [4]", "result": 87.4, "unit": "%"},
      {"measurement": "Activity", "setting": "Raji [1]", "result": 60, "unit": "%"},
      {"measurement": "Activity", "setting": "Raji [5]", "result": 100, "unit": "%"}
    ]},
    {"smiles": "C/C=C(/C)C(=O)O[C@H]1c2cc3c(c4c2[C@@]2(CO4)C(=O)C(OC)=C(OC)C=C2C[C@@H](C)[C@H]1C)OCO3", "note": "[HETEROCLITIN D]", "values": [
      {"measurement": "Activity", "setting": "Raji [2]", "result": 9.4, "unit": "%"},
      {"measurement": "Activity", "setting": "Raji [3]", "result": 54.7, "unit": "%"},
      {"measurement": "Activity", "setting": "Raji [4]", "result": 76.2, "unit": "%"},
      {"measurement": "Activity", "setting": "Raji [1]", "result": 70, "unit": "%"},
      {"measurement": "Activity", "setting": "Raji [5]", "result": 100, "unit": "%"}
    ]},
    {"smiles": "C/C=C(/C)C(=O)O[C@H]1c2cc3c(c4c2[C@]2(CO4)C(=CC(=O)C(OC)=C2OC)C[C@@H](C)[C@H]1C)OCO3", "note": "[INTERIORIN]", "values": [
      {"measurement": "Activity", "setting": "Raji [2]", "result": 13.5, "unit": "%"},
      {"measurement": "Activity", "setting": "Raji [3]", "result": 52, "unit": "%"},
      {"measurement": "Activity", "setting": "Raji [4]", "result": 77.4, "unit": "%"},
      {"measurement": "Activity", "setting": "Raji [1]", "result": 60, "unit": "%"},
      {"measurement": "Activity", "setting": "Raji [5]", "result": 100, "unit": "%"}
    ]},
    {"smiles": "C/C=C(/C)C(=O)O[C@H]1c2cc(OC)c(OC)c(OC)c2-c2c(cc3c(c2OC)OCO3)[C@H](OC(C)=O)[C@H](C)[C@@H]1C", "note": "[INTERIOTHERIN C]", "values": [
      {"measurement": "Activity", "setting": "Raji [2]", "result": 16, "unit": "%"},
      {"measurement": "Activity", "setting": "Raji [3]", "result": 59, "unit": "%"},
      {"measurement": "Activity", "setting": "Raji [4]", "result": 78.9, "unit": "%"},
      {"measurement": "Activity", "setting": "Raji [1]", "result": 60, "unit": "%"},
      {"measurement": "Activity", "setting": "Raji [5]", "result": 100, "unit": "%"}
    ]},
    {"smiles": "C/C=C(/C)C(=O)O[C@H]1c2cc3c(c4c2C(C(=O)C(=O)OC)(CO4)/C(=C/C(=O)OC)C[C@@H](C)[C@H]1C)OCO3", "note": "(stereo not given in full) [HETEROCLITIN F]", "values": [
      {"measurement": "Activity", "setting": "Raji [2]", "result": 16.5, "unit": "%"},
      {"measurement": "Activity", "setting": "Raji [3]", "result": 58.9, "unit": "%"},
      {"measurement": "Activity", "setting": "Raji [4]", "result": 82.4, "unit": "%"},
      {"measurement": "Activity", "setting": "Raji [1]", "result": 60, "unit": "%"},
      {"measurement": "Activity", "setting": "Raji [5]", "result": 100, "unit": "%"}
    ]}
  ]
}
